Experimental data taken from ChEMBL document CHEMBL1148136, “Induction of quinone reductase by withanolides” (J Nat Prod, 2002).
Calls of active or inactive are those of the source. No cut-off for these calls is given here.

Columns and labels:
Mus musculus [1] = assay: Induction of quinone reductase activity in BALB/c mouse liver at 2.5 mg/0.2 ml/day administered intragastrically for 3 consecutive day; type: functional, organism-based
Procedure, shortened: (§1)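 BALB/c mice, n = 3, dosed intragastrically for 3 consecutive days at 2.5 mg per mouse per day in 0.2 mL sesame oil. Quinone reductase activity was then assessed in liver, lung, colon, stomach and mammary gland tissue, and the change in activity is reported for each organ.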

Mus musculus [2] = assay: Induction of quinone reductase activity in BALB/c mouse colon at 2.5 mg/0.2 ml/day administered intragastrically for 3 consecutive day; type: functional, organism-based; procedure, shortened: as §1
Mus musculus [3] = assay: Induction of quinone reductase activity in BALB/c mouse lung at 2.5 mg/0.2 ml/day administered intragastrically for 3 consecutive day; type: functional, organism-based; procedure, shortened: as §1
[4] = Chemoprevention index, ratio of IC50 for mouse Hepa-1c1c7 cells to drug level required to double specific quinone reductase activity in mouse Hepa-1c1c7 cells; type: functional
Procedure, shortened: (§2)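 Hepa 1c1c7 cells seeded at 4000 cells/mL, grown 24 h at 37 °C under CO2, then medium changed. Compounds added in 10% DMSO, serially diluted over 0.15-20 µg/mL, and incubated a further 48 h. QR measured as NADPH-dependent, menadiol-mediated MTT reduction to formazan. Protein by crystal violet at 595 nm in duplicate plates. Specific activity expressed relative to solvent control. CD = concentration giving 2-fold activity, CQ = 4-fold. CI = IC50/CD or IC50/CQ.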

Mus musculus [5] = assay: Induction of quinone reductase activity in BALB/c mouse stomach at 2.5 mg/0.2 ml/day administered intragastrically for 3 consecutive day; type: functional, organism-based; procedure, shortened: as §1
[6] = Growth inhibition of mouse Hepa-1c1c7 cells by crystal violet staining; type: cell-based; settings: Mus musculus, Hepa-1c1c7
Procedure, shortened: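 Hepa 1c1c7 cells seeded at 4000 cells/mL and grown 24 h at 37 °C, then medium changed. Compounds added in 10% DMSO, serially diluted over 0.15-20 µg/mL, and exposed 48 h. Viability read by crystal violet staining at 595 nm. IC50 taken as the half-maximal inhibitory concentration of cell viability.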

Mus musculus [7] = assay: Induction of quinone reductase activity in BALB/c mouse mammary gland at 2.5 mg/0.2 ml/day administered intragastrically for 3 consecutive day; type: functional, organism-based; procedure, shortened: as §1
[8] = Chemoprevention index, ratio of IC50 for mouse Hepa-1c1c7 cells to drug level required to induce 4-fold increase in quinone reductase activity in mouse Hepa-1c1c7 cells; type: functional; procedure, shortened: as §2

Row | SMILES | Activity (Mus musculus [1]) | Activity (Mus musculus [2]) | Activity (Mus musculus [3]) | Ratio [4] | Activity (Mus musculus [5]) | IC50 [6] | Activity (Mus musculus [7]) | Ratio [8]
1 | CC1=C(C)[C@]2(OC1=O)[C@H](O)[C@@H](C)[C@]1(O)CC[C@H]3[C@@H]4CC=C5CC=CC(=O)[C@]5(C)[C@H]4C[C@@]2(O)[C@@]31C [JABOROSALACTONE P] | inactive | inactive | inactive | >57 | inactive | > 42700 nM | inactive | 
2 | CC(=O)O[C@H]1C=CC(=O)[C@]2(C)[C@H]3CC[C@]45C(=O)O[C@@](C)([C@H]6C[C@H](C)[C@@H](C)C(=O)O6)[C@H]4CC[C@H]5[C@@H]3C[C@H]3O[C@]132 |  |  |  | >1.5 |  | 420 nM |  | >1.5
3 | C[C@@H](c1ccc2c(c1)CC[C@H]1[C@H]2[C@@H]2O[C@@H]2[C@@]2(O)CC=CC(=O)[C@]12C)C1C[C@]2(C)O[C@]2(C)[C@H](O)O1 (some centres undefined) [NICANDRENONE] |  |  |  | 4.1 |  | 42900 nM |  | 1.1
4 | CC1=C(C)C(=O)O[C@@H]([C@](C)(O)[C@H]2CC[C@H]3[C@@H]4[C@@H](O)C=C5[C@@H](O)C=CC(=O)[C@]5(C)[C@H]4CC[C@]23C)C1 |  |  |  | 3.5 |  | 1660 nM |  | 0.62
5 | CC1=C(C)C(=O)O[C@@H]([C@@H](C)[C@H]2[C@@H](O)C[C@H]3[C@@H]4C[C@H]5O[C@]56[C@@H](O)C=CC(=O)[C@]6(C)[C@H]4CC[C@]23C)C1 |  |  |  | >2.1 |  | 660 nM |  | 1.3
